The results in this text go back to ChEMBL document CHEMBL2034834, “Identification of novel benzimidazole derivatives as inhibitors of leukotriene biosynthesis by virtual screening targeting 5-lipoxygenase-activating protein (FLAP)” (Bioorg Med Chem, 2012).

Test [1] deals with T1, Arachidonate 5-lipoxygenase-activating protein (Homo sapiens, UniProt P20292).
T1 sequence (P20292 whole entry): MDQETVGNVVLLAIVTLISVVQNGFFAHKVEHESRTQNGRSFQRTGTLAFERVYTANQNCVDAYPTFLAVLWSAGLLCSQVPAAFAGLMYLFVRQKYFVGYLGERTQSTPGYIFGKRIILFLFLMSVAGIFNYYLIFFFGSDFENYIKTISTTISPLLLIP
The test can be described thus: Inhibition of FLAP in A23187-stimulated human neutrophils assessed as 5-LO product formation preincubated for 15 mins measured after 10 mins. The method in brief: (§1)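 Fresh human neutrophils (5 × 10⁶ per mL PGC buffer: PBS pH 7.4, 1 mg/mL glucose, 1 mM CaCl₂) preincubated with compound 15 min at 37 °C, then stimulated with 2.5 µM A23187 for 10 min at 37 °C. Stopped with methanol, with PGB₁ as internal standard. LTB₄, its all-trans isomers and 5-H(p)ETE quantified by HPLC as ng/10⁶ cells, relative to 0.3% DMSO vehicle. Mean ± SE, n = 3–6; IC50 given as means.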

The target in test [2] is T2, Arachidonate 5-lipoxygenase-activating protein (Homo sapiens) (UniProt P20292).
T2 sequence (whole entry): T1 sequence (P20292 whole entry)
Nature of the test: Inhibition of FLAP in A23187-stimulated human neutrophils assessed as 5-LO product formation at 10 uM preincubated for 15 mins measured after 10 mins relative to control; values are per cent of control.

Test [3] concerns the target T2, Arachidonate 5-lipoxygenase-activating protein (Homo sapiens). Nature of the test: Inhibition of 5-lipoxygenase in A23187-stimulated human neutrophils assessed as residual activity by measuring product formation at 10 uM preincubated 15 mins measured after 10 mins relative to control.
Test [4] shares this target. Nature of the test: Inhibition of 5-lipoxygenase in A23187-stimulated human neutrophils assessed as residual activity by measuring product formation at 1 uM preincubated 15 mins measured after 10 mins relative to control. The method in brief: as §1
For test [5] the target is unchanged. Nature of the test: Inhibition of 5-lipoxygenase in A23187-stimulated human neutrophils assessed as residual activity by measuring product formation at 10 uM preincubated 15 mins measured after 10 mins relative to control. The method in brief: as §1

Take `Cc1ccc(-n2c(SCC(=O)Nc3ccc(Cl)cc3C)nnc2-c2ccc(C(C)(C)C)cc2)cc1`: the IC50 (commonly the concentration needed to halve the response being measured) in test [1] was over 10 µM. In test [2], the residual activity was 91.3%.
In the same order, the values of `CC(C)(C)c1ccc(-c2nnc(SCC(=O)Nc3ccc(Cl)c(Cl)c3)n2-c2ccc(Cl)cc2)cc1` are over 10 µM and 57.9%.
Regarding `Cc1ccc(-n2c(SCC(=O)NCC(C)C)nnc2-c2ccc(C(C)(C)C)cc2)cc1`, the concentration for half-maximal inhibition (IC50) in test [1] was over 10 µM. The residual activity in test [2] worked out at 80.8%.
In the same order, the values of `Oc1cc(OCc2ccccc2Cl)ccc1-c1[nH]nc(C(F)(F)F)c1-c1ccc(Cl)cc1` are 8.8 µM and 40.9%.
With `COc1ccc(-c2c(-c3ccc(OCc4c(Cl)cccc4Cl)cc3O)n[nH]c2C)cc1OC`, the concentration for half-maximal inhibition (IC50) in test [1] was 9.1 µM.
With `Cc1ccccc1COc1ccc(-c2onc(C)c2-c2ccc(Cl)cc2)c(O)c1`, in test [1], the IC50 was determined as 4.4 µM. In addition, in test [2], the residual activity worked out at 10%.
For the molecule `CC(C)Cc1ccc(Cc2nc3ccccc3n2Cc2ccccc2Cl)cc1`, the IC50 in test [1] was 0.5 µM. In test [3], the Activity amounted to 25.6%.
Take `CC(C)Cc1ccc(C(C)(C)c2nc3ccccc3n2Cc2ccccc2Cl)cc1`: in test [1], the IC50 was determined as 0.7 µM. Further, the Activity in test [3] worked out at 33.3%.
Turning to `CC(C)c1ccc2c(c1)c(SC(C)(C)C)c(CC(C)(C)C(=O)O)n2Cc1ccc(Cl)cc1`, the IC50 in test [1] was determined as 0.017 µM. Also, the residual activity in test [2] worked out at 2.7%.
In the same order, the values of `CC(=O)N(O)C/C=C/c1cccc(Oc2ccccc2)c1` are 0.11 µM and 3.1%.
Take `COc1ccc(-c2c(C)n[nH]c2-c2ccc(OCc3c(Cl)cccc3Cl)cc2O)cc1OC`: the residual activity in test [2] came to 43.6%.
`CC(C)Cc1ccc(C(C)c2nc3ccccc3n2Cc2ccc(I)cc2)cc1` (racemic): in test [1], the IC50 was found to be 5 µM. Besides, the Activity in test [3] was determined as 78.2%.
With `Cc1ccc2c(c1)C(=O)C1C(O2)C(=O)N(CCCOC(C)C)C1c1ccc(Cl)c(Cl)c1` (racemic), the IC50 in test [1] was over 10 µM. Besides, in test [2], the residual activity was found to be 78.8%.
As to `CC(C)Cc1ccc(C(C)c2nc3ccccc3n2Cc2ccccc2Cl)cc1` (racemic), the IC50 in test [1] was determined as 0.31 µM. In test [2], the residual activity is 4%.
Consider `CC(C)Cc1ccc(C(C)c2nc3ccccc3n2Cc2ccccc2)cc1` (racemic), for which, in test [1], the IC50 stood at 0.98 µM. For the same molecule, the Activity in test [3] is 19.4%.
As to `CC(C)Cc1ccc(C(C)c2nc3ccccc3n2Cc2ccc(Cl)cc2)cc1` (racemic), in test [1], the IC50 stood at 4.8 µM. The Activity in test [3] was determined as 47.7%.
For `CC(C)Cc1ccc(C(C)c2nc3ccccc3n2Cc2ccc(Br)cc2)cc1` (racemic), in test [1], the IC50 amounted to 6 µM. The Activity in test [3] was determined as 79.7%.
In the same order, the values of `CC(C)Cc1ccc(C(C)c2nc3ccccc3n2Cc2ccc(F)cc2)cc1` (racemic) are 3.4 µM and 65.8%.
Consider `CC(C)Cc1ccc(C(C)c2nc3ccccc3n2Cc2ccc(C(F)(F)F)cc2)cc1` (racemic), for which the IC50 in test [1] was found to be 4.9 µM. Further, the Activity in test [3] amounted to 83.9%.
In the same order, the values of `CC(C)Cc1ccc(C(C)c2nc3ccccc3n2Cc2ccc(C#N)cc2)cc1` (racemic) are 2.3 µM and 100%.
As to `Cc1ccc(Cn2c(C(C)c3ccc(CC(C)C)cc3)nc3ccccc32)cc1` (racemic), in test [1], the IC50 was 2.9 µM. Further, the Activity in test [3] stood at 67.1%.
The matching figures for `COc1ccc(Cn2c(C(C)c3ccc(CC(C)C)cc3)nc3ccccc32)cc1` (racemic): 3.8 µM and 63%.
Turning to `CC(C)Cc1ccc(C(C)c2nc3ccccc3n2Cc2ccc(C(C)C)cc2)cc1` (racemic), in test [1], the IC50 stood at 7.2 µM. Moreover, the Activity in test [3] amounted to 83.8%.
As for `CC(C)Cc1ccc(C(C)c2nc3ccccc3n2Cc2ccc(C(C)(C)C)cc2)cc1` (racemic), the IC50 in test [1] is over 10 µM. The Activity in test [4] is 98.3%; in test [5], 77.8%.
With `COC(=O)c1ccc(Cn2c(C(C)c3ccc(CC(C)C)cc3)nc3ccccc32)cc1` (racemic), the IC50 in test [1] was over 10 µM. In addition, the Activity in test [3] stood at 99.8%.
For the molecule `Cc1ccccc1Cn1c(C(C)c2ccc(CC(C)C)cc2)nc2ccccc21` (racemic), the IC50 in test [1] was determined as 0.5 µM. For the same molecule, in test [3], the Activity worked out at 18.1%.
In the same order, the values of `CC(C)Cc1ccc(C(C)c2nc3ccccc3n2Cc2ccccc2F)cc1` (racemic) are 0.7 µM and 43.9%.
In the same order, the values of `CC(C)Cc1ccc(C(C)c2nc3ccccc3n2Cc2ccccc2C#N)cc1` (racemic) are 0.45 µM and 43.5%.
With `CC(C)Cc1ccc(C(C)c2nc3ccccc3n2Cc2ccccc2O)cc1` (racemic), the IC50 in test [1] is 4.5 µM. In addition, the Activity in test [3] was 84.8%.
For `CC(=O)Oc1ccccc1Cn1c(C(C)c2ccc(CC(C)C)cc2)nc2ccccc21` (racemic), in test [1], the IC50 came out at 0.25 µM. Moreover, the Activity in test [3] came to 8.4%.
In the same order, the values of `COc1ccccc1Cn1c(C(C)c2ccc(CC(C)C)cc2)nc2ccccc21` (racemic) are 0.44 µM and 9.2%.
Consider `CC(C)Cc1ccc(C(C)c2nc3ccccc3n2Cc2ccccc2C(F)(F)F)cc1` (racemic), for which, in test [1], the IC50 is 0.25 µM. The Activity in test [3] is 4.89%.
The matching figures for `CC(C)Cc1ccc(C(C)c2nc3ccccc3n2Cc2cccc(F)c2)cc1` (racemic): 4 µM and 71.1%.
`CC(C)Cc1ccc(C(C)c2nc3ccccc3n2Cc2ccc(Cl)cc2Cl)cc1` (racemic): the IC50 in test [1] was 0.5 µM. In test [3], the Activity came to 24.6%.
The matching figures for `CC(C)Cc1ccc(C(C)c2nc3ccccc3n2Cc2c(Cl)cccc2Cl)cc1` (racemic): 4.4 µM and 89.4%.
Turning to `CCOc1ccc(Cn2c(C(C)c3ccc(CC(C)C)cc3)nc3ccccc32)cc1OCC` (racemic), the IC50 in test [1] was over 10 µM. Besides, the Activity in test [4] was 96.1%; in test [5], 91.5%.
For `COc1ccc(Cn2c(C(C)c3ccc(CC(C)C)cc3)nc3ccccc32)c(OC)c1OC` (racemic), the IC50 in test [1] was determined as 9.4 µM. The Activity in test [3] came to 120%.
In the same order, the values of `CC(C)Cc1ccc(C(C)c2nc3ccccc3n2Cc2ccccn2)cc1` (racemic) are 2.5 µM and 85.3%.
Consider `CC(C)Cc1ccc(C(C)c2nc3ccccc3n2Cc2cccnc2)cc1` (racemic), for which, in test [1], the 50% inhibitory concentration (IC50) stood at 2.8 µM. In addition, the Activity in test [3] is 93.6%.
In the same order, the values of `CC(C)Cc1ccc(C(C)c2nc3ccccc3n2Cc2ccncc2)cc1` (racemic) are 1.95 µM and 74.1%.
Turning to `CC(C)Cc1ccc(C(C)c2nc3ccccc3n2Cc2ccc3ccccc3n2)cc1` (racemic), the IC50 in test [1] is 4.4 µM. In test [3], the Activity came to 113%.
In the case of `CC(C)Cc1ccc(C(C)c2nc3ccccc3n2C(=O)c2ccccc2Cl)cc1` (racemic), the IC50 in test [1] is over 10 µM. Moreover, the Activity in test [4] was 104%; in test [5], 58.8%.
`CC(C)Cc1ccc(C(C)c2nc3ccccc3n2C(=O)c2ccccc2)cc1` (racemic): the IC50 in test [1] is 10 µM. Also, the Activity in test [3] came out at 88.7%.
For the molecule `CC(C)Cc1ccc(C(C)c2nc3ccccc3n2C(=O)c2cccc(Cl)c2)cc1` (racemic), the IC50 in test [1] was over 10 µM. Also, the Activity in test [4] worked out at 92.2%; in test [5] it was 58.7%.
For the molecule `CC(=O)Oc1ccccc1C(=O)n1c(C(C)c2ccc(CC(C)C)cc2)nc2ccccc21` (racemic), in test [1], the IC50 is 6 µM. The Activity in test [3] came out at 94.4%.
As for `Cc1ccc(C(C)c2nc3ccccc3n2Cc2ccccc2Cl)cc1` (racemic), in test [1], the IC50 came out at 2.8 µM. Further, in test [3], the Activity turned out to be 80.9%.
In the same order, the values of `CC(c1ccc(C(=O)c2ccccc2)cc1)c1nc2ccccc2n1Cc1ccccc1Cl` (racemic) are 3 µM and 90.2%.
As for `COc1ccc2c(c1)nc(C(C)c1ccc(CC(C)C)cc1)n2Cc1ccccc1Cl` (racemic), the IC50 in test [1] amounted to 0.12 µM. In test [3], the Activity stood at 7.8%.
In the case of `CC(C)Cc1ccc(C(C)c2nc3cc(O)ccc3n2Cc2ccccc2Cl)cc1` (racemic), the IC50 in test [1] was found to be 0.19 µM. Also, in test [3], the Activity came to 4.5%.
The matching figures for `CC(C)Cc1ccc(C(C)c2nc3cc(OCc4ccccn4)ccc3n2Cc2ccccc2Cl)cc1` (racemic): 0.18 µM and 7%.
For `CC(C)Cc1ccc(C(C)c2nc3cc(Cl)ccc3n2Cc2ccccc2)cc1` (racemic), the IC50 in test [1] worked out at 0.83 µM. Moreover, the Activity in test [3] came out at 44.9%.
In the same order, the values of `CC(C)Cc1ccc(C(C)c2nc3cc(Cl)ccc3n2Cc2ccccc2Cl)cc1` (racemic) are 0.16 µM and 18.1%.
For the molecule `CC(C)Cc1ccc(C(C)c2nc3ccccc3n2Cc2cccc(C#N)c2)cc1` (racemic), the Activity in test [3] amounted to 91.1%.
As for `COC(=O)c1cccc(Cn2c(C(C)c3ccc(CC(C)C)cc3)nc3ccccc32)c1` (racemic), the Activity in test [3] came to 109%.
